One data set addresses T1, human AHR (Homo sapiens, UniProt P35869).
T1 sequence (P35869 11-848): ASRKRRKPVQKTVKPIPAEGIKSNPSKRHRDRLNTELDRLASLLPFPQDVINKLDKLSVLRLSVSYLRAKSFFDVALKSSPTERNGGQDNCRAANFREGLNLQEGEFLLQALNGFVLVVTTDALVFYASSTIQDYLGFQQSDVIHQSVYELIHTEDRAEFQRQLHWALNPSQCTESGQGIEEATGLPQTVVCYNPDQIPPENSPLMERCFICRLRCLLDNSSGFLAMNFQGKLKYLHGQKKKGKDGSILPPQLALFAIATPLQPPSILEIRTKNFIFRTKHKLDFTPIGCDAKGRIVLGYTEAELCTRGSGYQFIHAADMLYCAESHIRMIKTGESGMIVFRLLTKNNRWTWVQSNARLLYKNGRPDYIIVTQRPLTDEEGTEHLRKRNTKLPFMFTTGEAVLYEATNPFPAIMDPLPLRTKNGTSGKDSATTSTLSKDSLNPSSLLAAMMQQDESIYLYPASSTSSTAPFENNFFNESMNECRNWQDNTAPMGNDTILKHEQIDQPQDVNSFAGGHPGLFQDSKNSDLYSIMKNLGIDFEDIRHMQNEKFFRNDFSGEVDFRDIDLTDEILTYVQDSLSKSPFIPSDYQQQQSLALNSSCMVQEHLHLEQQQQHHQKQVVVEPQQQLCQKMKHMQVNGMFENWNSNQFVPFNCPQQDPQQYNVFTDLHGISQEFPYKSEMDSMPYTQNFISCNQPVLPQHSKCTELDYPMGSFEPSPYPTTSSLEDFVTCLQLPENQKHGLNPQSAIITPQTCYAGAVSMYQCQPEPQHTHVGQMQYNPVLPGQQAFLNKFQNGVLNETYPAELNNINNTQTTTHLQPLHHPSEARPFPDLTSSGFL
The experiment in a line: Human AHR-dependent luciferase reporter assay. The settings on record: HepG2 40/6 luciferase reporter, 4 hours, normalized to 10 nM TCDD and VEH. In kind it is cell-based.

Another data set deals with AHR target gene, CYP1A1. The experiment in a line: CYP1A1 induction in Caco2 cells. The format is cell-based, human. The settings on record: 4 hours, mean serum concentrations.
The test system of a further data set is mouse AHR. The experiment in a line: Mouse AHR-dependent luciferase reporter assay. The settings on record: Hepa 1.1 cells, 4 hours, mean concentrations measured in mouse sera. The format is cell-based. An outline of the steps:
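Hepa 1.1 cells were grown in αMEM with 8% FBS and 1% penicillin-streptomycin, then seeded 24 h before treatment. […] Lysate luciferase was read by luminometer and compared with vehicle; one-way ANOVA.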

The next data set deals with EREG. The format is cell-based, human. The settings on record: FLS co-treated with 0.5 ng/mL IL1β, 24 hours; TCDD 10 nM. A digest of the protocol:
(§1)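 Primary human fibroblast-like synoviocytes from healthy donors, kept and treated in Synoviocyte Growth Medium. […] RNA was isolated and transcripts quantified by real-time qPCR relative to ACTB, normalised to TCDD (10 nM) and vehicle. Mean ± SEM; one-way ANOVA.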

The subject of another data set is IL1B. The format is cell-based, human. Particulars: FLS co-treated with 0.5 ng/mL IL1β, 24 hours; TCDD 10 nM. An outline of the steps:
as §1

Each structure is given as a SMILES string.

Consider `O=C(O)C(O)Cc1c[nH]c2ccccc12` (centres unmarked) [Indole-3-lactic acid, indole-3-lactic acid], for which the EC25 at human AHR turned out to be 25.9 µM.

Regarding `O=C(O)CCc1c[nH]c2ccccc12` [Indole-3-propionic acid, indole-3-propionic acid], the 25% effect concentration (EC25) on human AHR was found to be 19.2 µM.

For the molecule `O=C(O)c1cc(=O)c2ccccc2[nH]1` [Kynurenic acid, kynurenic acid], the EC25 on human AHR came to 0.0408 µM.

On to `Nc1ccccc1C(=O)CC(N)C(=O)O` (centres unmarked) [Kynurenine, kynurenine], for which, at human AHR, the EC25 is 1.76 µM. Besides, the “AHR activity (CYP1A1 transcripts by qPCR) versus vehicle” value in the data set with AHR target gene, CYP1A1 is reported as “significantly different from the vehicle treatment”. In addition, the “induction of luciferase activity relative to the vehicle treatment” value in the data set with mouse AHR is reported as ~ 6 fold.

Turning to `Clc1cc2c(cc1Cl)Oc1cc(Cl)c(Cl)cc1O2` [TCDD, 2,3,7,8-tetrachlorodibenzo-p-dioxin], the “induction in EREG expression” value in the data set with EREG was 27 fold. Further, in the data set with IL1B, the “induction in IL1B expression” value was 192 fold.

Source of the values: PMC10334013 (International Journal of Tryptophan Research : IJTR, 2023).
